Assay outcomes: PubChem BioAssay, Johns Hopkins Ion Channel Center
An excerpt weighted towards active compounds, which were near 3.5% of everything screened.
MrgX1 allo act: allosterically activates human MrgX1 receptor signaling | B-score at 10 µM | actives 0.63% (n = 310,000) | AID 588675 | MrgX1-HEK293, Fluo-4 calcium flux, FDSS; stronger effect = higher value;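 active = plate-corrected calcium response at least 3 library SD above typical, normal starting fluorescence, not activating the receptor alone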;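 also: compound read alongside a low EC10 to EC30 dose of BAM8-22 agonist; peak minus trough fluorescence over baseline measured at the second addition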
Target sequence (Q96LB2 whole entry, looked up): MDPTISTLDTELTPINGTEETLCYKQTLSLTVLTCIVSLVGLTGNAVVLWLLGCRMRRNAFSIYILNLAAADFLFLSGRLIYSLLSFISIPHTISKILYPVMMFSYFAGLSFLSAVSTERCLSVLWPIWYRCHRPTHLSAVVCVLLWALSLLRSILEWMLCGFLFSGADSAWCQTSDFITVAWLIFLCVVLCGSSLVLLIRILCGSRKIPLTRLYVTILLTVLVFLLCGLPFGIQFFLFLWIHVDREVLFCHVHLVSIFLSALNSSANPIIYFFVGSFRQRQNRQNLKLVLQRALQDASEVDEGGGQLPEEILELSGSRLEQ
RGS4 inh: inhibitors of human RGS4. AID 463165. HEK293 M3R/RGS4 inducible, Fluo-4 calcium flux; stronger effect = higher value; triggered by carbachol at its EC20. B-score at 10 µM. actives 0.45% (n = 310,000);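 active = B-score, a plate-corrected calcium signal, over three deviations above library mean, with baseline fluorescence within five deviations of library mean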;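 also: RGS4 expression induced by doxycycline in cells with stable M3 receptor; B-score is computed from the integrated fluorescence ratio over baseline after carbachol; higher B-score means a larger calcium signal and so more RGS4 inhibition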
Target sequence (P49798 whole entry, looked up): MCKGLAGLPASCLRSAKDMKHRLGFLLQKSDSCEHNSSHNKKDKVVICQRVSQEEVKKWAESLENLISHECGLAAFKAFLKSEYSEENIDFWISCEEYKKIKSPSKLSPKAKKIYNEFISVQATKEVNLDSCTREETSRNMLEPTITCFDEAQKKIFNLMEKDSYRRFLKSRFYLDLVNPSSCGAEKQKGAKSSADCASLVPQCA
RGS4 pot: RGS4 potentiation or activation; HEK293 M3R/inducible RGS4, carbachol calcium flux Fluo4; stronger effect = lower value; B-score at 10 µM; actives 0.92% (n = 310,000); AID 463111;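 active = B-score of the integrated calcium signal more than 4 SD below the library mean, with starting fluorescence not abnormally high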;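 also: negative B-score means reduced calcium response which marks RGS4 activation or potentiation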
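Test system: HEK293 cells with stable M3R and inducible RGS4; also added: carbachol at ECmax as muscarinic agonist stimulus; schedule: dye loading 30 min 37 °C, buffer rest 30 min RT; technique: kinetic calcium fluorescence imaging with Fluo4-AM dye, 2 µM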
MrgX1 ag: human MrgX1 receptor agonism, primary screen. Q96LB2. MrgX1-HEK293 cells, Fluo-4 calcium fluorescence, agonist mode; stronger effect = higher value. B-score at 10 µM. actives 0.44% (n = 310,000). AID 588627;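 active = calcium response B-score plate-corrected fluorescence ratio at least 3 library SD, with starting fluorescence B-score inside 5 SD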
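times = overnight plating, then 30 min 37 °C plus 30 min room-temperature dye loading | assay system = stable human MrgX1 HEK293 cell line | input = fifteen thousand cells per well | signal = kinetic calcium dye fluorescence, Fluo-4 NW | dosing = compound delivered in addition one of three | read-out = B-scored fluorescence response ratio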
MrgX1 antag: antagonists of human MrgX1 receptor; MRGX1-HEK293 calcium flux, Fluo-4, BAM8-22 antagonism; stronger effect = lower value; Q96LB2; B-score at 10 µM; actives 1.3% (n = 310,000);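 active = calcium-response B-score plate-corrected more than 3 library SD below zero, starting fluorescence within 5 deviations, no agonist response on first addition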;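 also: peak minus trough fluorescence over baseline after final BAM8-22 challenge near maximal dose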
MrgX1 ant reconf: reconfirmed antagonist of human MrgX1 receptor signaling | shares compounds with MrgX1 antag | MrgX1-HEK293, BAM8-22 calcium flux, Fluo-4; stronger effect = lower value | remaining BAM8-22 calcium response % of control (stronger effect = lower value), % at 10 µM | actives 19% (n = 2,300) | AID 602420;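 active = remaining agonist calcium response no higher than 100% minus 3 SD of agonist-only control wells, with starting fluorescence near control levels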;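 also: agonist BAM8-22 given at a near maximal EC90 to ECmax level; peak minus minimum fluorescence divided by baseline after agonist addition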
HEK293 Ca flux: activity in parental HEK293 cells lacking MrgX1. fluorescence ratio F(max-min)/F0 at 10 µM. shares compounds with MrgX1 antag. actives 2% (n = 4,000). Fluo-4 calcium fluorescence, FDSS;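 active = duplicate-averaged calcium fluorescence ratio at least three times the standard deviation of buffer wells, a nonspecific response in parental cells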
HEK293 Ca counter: MrgX1 allosteric activator counter-screen hit in parental HEK293 cells | shares compounds with MrgX1 antag | parental HEK293 calcium flux, Fluo-4 fluorescence ratio; stronger effect = higher value | fluorescence ratio F(max-min)/F0 at 10 µM | actives 0.4% (n = 4,000) | AID 624114;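 active = calcium fluorescence ratio, averaged over duplicates, at least 3 SD of the buffer-well ratio, meaning a nonspecific response in receptor-free cells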;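 also: untransfected parental HEK293 lacking MrgX1 used as counterscreen for MrgX1 allosteric activators; fluorescence change taken during the second addition on a kinetic imager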
HEK293 Ca cntr2: MrgX1 activator counter-screen hit in parental HEK293 cells; actives 8.7% (n = 4,000); fluorescence ratio F(max-min)/F0 at 10 µM; Fluo-4 calcium fluorescence (FDSS); stronger effect = higher value; shares compounds with MrgX1 antag;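 active = calcium fluorescence ratio at least three times the spread of buffer wells, meaning a non-specific response in parental cells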
Active calls of the source: *; i = inactive; . = no result shown.

SMILES	MrgX1 allo act	RGS4 inh	RGS4 pot	MrgX1 ag	MrgX1 antag	MrgX1 ant reconf	HEK293 Ca flux	HEK293 Ca counter	HEK293 Ca cntr2
CCO[C@@H]1OC(C(=O)O)=C[C@H](C2CC2)[C@H]1CCCO	i	i	i	i	i	.	.	.	.
Cc1ccc(Cn2nc(C)c(NC(=O)c3nn(C)cc3Cl)c2C)cc1	i	i	i	i	-10*	i	i	i	i
CC(=Nc1ccc2c(c1)nc(CO)n2C)C1=C(O)CC(C)(C)CC1=O	i	i	i	i	i	.	.	.	.
CCOC(=O)c1cnc2c(cnn2C)c1NCCC(O)C(F)(F)F (stereo not drawn)	i	i	i	i	-4.8*	i	i	i	i
CCOc1cc(C(=O)NC(=S)Nn2cnnc2)cc(OCC)c1OCC	i	i	i	i	-4.5*	i	i	i	i
COCCN=c1scc(-c2ccco2)n1/N=C/c1ccc(O)c(O)c1O	i	.	.	i	i	.	.	.	.
O=C(CNC(=O)N1CC(=O)Nc2ccccc21)Nc1cccc(F)c1	i	i	i	i	i	.	.	.	.
COc1ccc(O[C@H]2C=C[C@@H](c3ccccc3)O[C@@H]2COC(=O)CC/C(C)=N/O[C@@H](C)c2cc(-c3c(C)cc(C)cc3C)no2)cc1	.	i	i	.	.	.	.	.	.
O=c1c(NCCc2ccc(Cl)cc2)c(-c2ccccc2)c1=O	i	i	i	i	i	.	.	.	.
COc1cc(/C=C(/Sc2nnc(-c3ccc(F)cc3)o2)C(=O)O)ccc1OC(F)F	i	i	i	i	i	.	.	.	.
O=C1c2ccccc2-c2onc3ccc(Oc4ccccc4)c1c23	i	i	i	i	-7.4*	74%*	i	i	i
CCCn1c(SCc2ccccn2)nc2c1c(=O)n(C)c(=O)n2C	i	i	i	i	-7.8*	i	i	i	i
CC(=O)NCC(=O)N1CCCC(C(=O)c2ccc(Oc3ccccc3)cc2)C1 (stereo not drawn)	i	i	i	i	i	.	.	.	.
CN1CCN(c2ccc(S(=O)(=O)N3CCCCC3)cc2NC(=O)CSCc2ccccc2)CC1	i	i	i	i	i	.	.	.	.
COc1ccc(NC(=O)c2ccc3[nH]c(C)c(C)c3c2)cc1	i	i	i	i	i	.	.	.	.
CSc1cccc(NS(=O)(=O)c2ccc3c(c2)oc(=O)n3C)c1	i	i	i	i	-6.2*	76%*	i	i	i
O=c1cc(Cc2ccccc2)[nH]c(=S)[nH]1	i	i	i	i	-5*	i	i	i	i
CC(CCc1ccccc1)NC(=O)C1CCC1 (stereo not drawn)	i	i	i	i	i	.	.	.	.
Cn1cc(S(=O)(=O)CC(=O)Nc2ccc(Br)cc2)c2ccccc21	i	i	i	i	-6.1*	i	i	i	i
Cc1nn(C)c(C)c1NS(=O)(=O)c1cccc(Br)c1	i	i	i	i	-4.7*	i	i	i	i
Oc1ccc(N2CCN(C(c3ccncc3)c3nnnn3C3CCCC3)CC2)cc1 (stereo not drawn)	i	i	i	i	-8.1*	i	i	i	i
CC(C)CN1CCNC(=O)C1CC(=O)NCc1cnn(-c2cccc(F)c2)c1 (stereo not drawn)	i	i	i	i	i	.	.	.	.
COc1ccc2cc(C(N)=O)/c(=N/NC(=O)c3ccco3)oc2c1	i	i	i	i	i	.	.	.	.
OCC[C@@H]1C[C@@H](O)[C@H](O)[C@@]2(CCc3ccccc3CO2)O1	i	i	i	i	-5*	i	i	i	i
COc1cccc(OC)c1C(=O)NC(=S)NNC(=O)[C@H]1C[C@@H]1c1ccccc1	i	i	i	i	i	.	.	.	.
SMILES	MrgX1 allo act	RGS4 inh	RGS4 pot	MrgX1 ag	MrgX1 antag	MrgX1 ant reconf	HEK293 Ca flux	HEK293 Ca counter	HEK293 Ca cntr2
Cc1ccc(C(=O)NC2CCCN(c3ccc(C(F)(F)F)cn3)C2)cn1 (stereo not drawn)	i	i	i	i	i	.	.	.	.
Cc1cc(C)c(C)c(S(=O)(=O)N2CCC(C(=O)Nc3ccncc3)CC2)c1C	i	i	i	i	i	.	.	.	.
O=C1c2ccncc2C(=O)N1CO	i	i	i	i	-5*	85%*	i	i	i
Cc1ccc(O)c(NC(=O)c2onc(C)c2Cl)c1	i	i	i	i	i	.	.	.	.
Cc1ccc(S(=O)(=O)Cn2nnnc2C(C(C)C)N2CCN(Cc3ccco3)CC2)cc1 (stereo not drawn)	i	i	i	i	-5.7*	i	i	i	i
Cc1cccc(NC(=O)CC2CCC2)c1	i	i	i	i	-5.8*	i	i	i	i
Cc1ccc(-c2cc(C(=O)NC3=NCCS3)c3ccccc3n2)cc1C	i	i	i	i	-4.9*	i	i	i	i
CC(C)(C)SCCNC(=O)CSc1ccccc1	i	i	i	i	-5*	84%*	i	i	i
COc1ccc(N2CCN(C3CCCCC3NS(=O)(=O)c3ccc(Cl)cc3)CC2)cc1 (stereo not drawn)	i	i	i	i	-7.6*	i	i	i	i
CCCc1nnc(-c2ccc(OC)cc2)o1	i	i	i	i	-6*	i	i	i	i
COC(=O)C(Cc1ccccc1)N1CCS(=O)(=O)CC1 (stereo not drawn)	i	i	i	i	i	.	.	.	.
CC(C)OP(=O)(OC(C)C)C(NC(=O)c1ccccc1Br)C(N)=O (stereo not drawn)	i	i	i	i	i	.	.	.	.
